# Experimental data as given in the EternaBench riboswitch data.
# Assays:
# MS2 coat protein [1] = experiment: apparent Kd, MS2 coat protein; higher = weaker binding; RNA-MaP array; theophylline 2 mM where present
# Outline: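 Apparent Kd: the median of filtered binding-curve fits from single clusters. Designs were transcribed on Illumina sequencing-chip clusters by stalled E. coli RNA polymerase and titrated with SNAP-549-labelled MS2 coat protein from 0.7 or 1.5 nM, doubling to 3 µM, in 100 mM Tris-HCl pH 7.5, 80 mM KCl, 4 mM MgCl2, BSA, DTT, yeast tRNA and Tween-20. Each series ran without and then with constant ligand, and green signal was normalised to red-channel RNA signal and control-cluster median Fmax.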
# MS2 coat protein [2] = experiment: apparent Kd, MS2 coat protein; higher = weaker binding; RNA-MaP array
# Outline: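 Designs measured on fewer than 10 clusters were excluded from the data. The rest were RNAs transcribed from sequenced DNA templates on an Illumina sequencing chip and incubated at room temperature, with or without input ligand, with fluorescently labeled MS2 coat protein at 1.5 nM to 3 μM for 0.8–1.5 h at the lowest to 10–20 min at the highest concentrations. Apparent Kd is the median of the per-cluster binding-curve fits.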
# [3] = designed as: ON switch for theophylline, no ligand
# [4] = ligand present: theophylline, designed as: ON switch for theophylline
# [5] = designed as: OFF switch for theophylline, no ligand
# [6] = ligand present: theophylline, designed as: OFF switch for theophylline
# [7] = designed as: OFF switch for flavin mononucleotide, no ligand
# [8] = ligand present: flavin mononucleotide, designed as: OFF switch for flavin mononucleotide
# [9] = designed as: ON switch for flavin mononucleotide, no ligand
# [10] = ligand present: flavin mononucleotide, designed as: ON switch for flavin mononucleotide
sequence,measurement,setting,value
AUCGUACCUAGUGAUACCAGCAAGUGAUCAUAACAUGAGGAUCACCCAUGUAAUCAGUGAUGCCCUUGGCAGCAUAAUCGUUACA,apparent Kd,MS2 coat protein [1]; [3],0.193 µM
same,apparent Kd,MS2 coat protein [1]; [4],0.155 µM
AUCGUACCUGAUGAUACCAGCAAUUGCUCGUAACAUGAGGAUCACCCAUGUGACCAGUGAUGCCCUUGGCAGCAUGGUCGGUGCA,apparent Kd,MS2 coat protein [1]; [3],0.172 µM
same,apparent Kd,MS2 coat protein [1]; [4],0.0385 µM
AUCGUACCUGAUGAUACCAGCAAUUGCUCGUGACAUGAGGAUCACCCAUGUGACCAGUGAUGCCCUUGGCAGCAUGGUCGGUGCA,apparent Kd,MS2 coat protein [1]; [3],0.0971 µM
same,apparent Kd,MS2 coat protein [1]; [4],0.0133 µM
AUUAUCAUGGUCAUAUAUAUAUCUUCAGAUACCAGACUAUAUUAAGUCCCUUGGCAGCUGUUACAUGAGGAUCACCCAUGUUAUA,apparent Kd,MS2 coat protein [1]; [5],0.172 µM
same,apparent Kd,MS2 coat protein [1]; [6],0.0435 µM
AUUUAUGGUCGUGAUACCAGACAUACAUGAGGAUCACCCAUGUGAAAUAACAUAAUUUAGGUCCCUUGGCAGCACUUUUUAAUUA,apparent Kd,MS2 coat protein [1]; [3],0.0538 µM
same,apparent Kd,MS2 coat protein [1]; [4],0.0383 µM
CAUGAAGUAACUGAUACCAGUGUACACAUGAGGAUCACCCAUGUGUUGGGUUUUGUUGUACACCCUUGGCAGCAGAAUCUUUAUG,apparent Kd,MS2 coat protein [1]; [5],0.0566 µM
same,apparent Kd,MS2 coat protein [1]; [6],0.1 µM
CAUGAAGUAACUGAUACCAGUGUACUGACAUGAGGAUCACCCAUGUUGGGUUUUGUUGUACACCCUUGGCAGCAGAAUCUUUAUG,apparent Kd,MS2 coat protein [1]; [5],0.0691 µM
same,apparent Kd,MS2 coat protein [1]; [6],0.11 µM
GCCCUUGGCAGCGAUACCAGCCAAAAUUAAAAUAAACCUCUACAUGAGGAUCACCCAUGUGGCCCUUGGCAGCGAUACCAGCAAA,apparent Kd,MS2 coat protein [1]; [5],0.0497 µM
same,apparent Kd,MS2 coat protein [1]; [6],0.0764 µM
UAAAACAUGAGGAUCACCCAUGUAAAUGAUACCAGAGUGAUGAUCCUCCCUUGGCAGCAUAACGCUGAUUGGAAACAAUCAGCGA,apparent Kd,MS2 coat protein [1]; [3],0.13 µM
same,apparent Kd,MS2 coat protein [1]; [4],0.243 µM
UAAACACAUGAGGAUCACCCAUGUCAUGAUACCAGUCAACAUGAGGACCCUUGGCAGCAUAAAAUGGGUAACAUGAGGAUCACCC,apparent Kd,MS2 coat protein [1]; [5],0.0384 µM
same,apparent Kd,MS2 coat protein [1]; [6],0.112 µM
UAUAAAAUAACAGAUACCAGCGUGUUAUAAAACAUGAGGAUCACCCAUGUAGUGAUCAAGCGCCCUUGGCAGCUGGUAUUUUAUG,apparent Kd,MS2 coat protein [1]; [3],0.0793 µM
same,apparent Kd,MS2 coat protein [1]; [4],0.133 µM
UCACAUGAGGAUCACCCAUGUACAGGCGAUACCAGCCGUACAUUGGGCCCUUGGCAGCGCACCGAGACCUUUAUAAGCACCUCGG,apparent Kd,MS2 coat protein [1]; [3],0.0295 µM
same,apparent Kd,MS2 coat protein [1]; [4],0.192 µM
UGCCCAAACAUGAGGAUCACCCAUGUUGUGACCUCGGGAGCCAGAAGGGUAUUAAACAAGUCGGUACAGGAUAUGGUCUAGUAA,apparent Kd,MS2 coat protein [2]; [7],0.343 µM
same,apparent Kd,MS2 coat protein [2]; [8],0.214 µM
UGGUACAUGAGGAUCACCCAUGUCCUCAUCCGAGGACCGGUACGGCCGCCACUCGAAAUUGCGAUCGGCACAAAACAAAUGCUUG,apparent Kd,"MS2 coat protein [2]; designed as: ON switch for tryptophan, no ligand",0.142 µM
same,apparent Kd,"MS2 coat protein [2]; ligand present: tryptophan, designed as: ON switch for tryptophan",0.143 µM
UGGUAGUUGGAGAAGGGAUCGUCGGAACCCAGAUCAGGAUAUCCGACUACAUGAGGAUCACCCAUGUCCUAUCAGUACAAGUAC,apparent Kd,MS2 coat protein [2]; [7],0.0202 µM
same,apparent Kd,MS2 coat protein [2]; [8],0.041 µM
UUAGAAUACUAAGGAUAUGAUUAUGGCGCACCGCUGUCCGGUGUACAUGAGGAUCACCCAUGUAAUCAGAAGGUAGACUUGUCC,apparent Kd,MS2 coat protein [2]; [9],0.00994 µM
same,apparent Kd,MS2 coat protein [2]; [10],0.00891 µM
UUAGGUGCAGGAUAUACAAGACUUAGUAGGAUACCAGACCUACAUGAGGAUCACCCAUGUAGAAGGGCAAUGCA,apparent Kd,MS2 coat protein [2]; [7],0.0206 µM
same,apparent Kd,MS2 coat protein [2]; [8],0.0169 µM
UUCACAAGAAUUUACAUGAGGAUCACCCAUGUCCUUGCAAAGGAGGAUAUUGAGUACAAGACCUACAAGAAGGCCAGAGACAAG,apparent Kd,MS2 coat protein [2]; [9],0.0464 µM
same,apparent Kd,MS2 coat protein [2]; [10],0.0155 µM
UUCGACCACGAGAAGGUGACGAAGGCCGAUUGUCAAGGAUAUCGACACAUGAGGAUCACCCAUGUCAGAGCGGGACUAACUAAA,apparent Kd,MS2 coat protein [2]; [9],0.0226 µM
same,apparent Kd,MS2 coat protein [2]; [10],0.0128 µM
UUCUCACAUGAGGAUCACCCAUGUCUAAGGAGUACAGGAUAUGUGCCGUGAUUUUCGAGUACAGAAGGGUACAAUU,apparent Kd,MS2 coat protein [2]; [9],0.273 µM
same,apparent Kd,MS2 coat protein [2]; [10],0.0336 µM
UUCUGGCCGCAGAAGGAGGAUCUGGUUGAAAUCCUAGGAUAUGCAUCUAACCACUGGUCCACAUGAGGAUCACCCAUGUCAGAC,apparent Kd,MS2 coat protein [2]; [7],0.0163 µM
same,apparent Kd,MS2 coat protein [2]; [8],0.0124 µM
UUCUUGUCAGGAUAUGGCCCAGAGUCUAAGGCACCGAACGGCCAGAAGGGACAUGAGGAUCACCCAUGUAUCCU,apparent Kd,MS2 coat protein [2]; [7],0.0163 µM
same,apparent Kd,MS2 coat protein [2]; [8],0.0828 µM
UUGAUAGCAGGAUAUACCAGUCAUGUCUCGCAAUUUACCCGACAUGAGGAUCACCCAUGUAGAAGGGCUGUUUA,apparent Kd,MS2 coat protein [2]; [7],0.0153 µM
same,apparent Kd,MS2 coat protein [2]; [8],0.0145 µM
UUGUUUAGGAUAGGAUAUAGGUCUAAAAGUGAGUCGGACAUGAGGAUCACCCAUGUGGGUGCGAUCUAGAAGGAUCCGCCGCGG,apparent Kd,MS2 coat protein [2]; [7],0.754 µM
same,apparent Kd,MS2 coat protein [2]; [8],0.269 µM
UUUCGUAACCAACAUGAGGAUCACCCAUGUAGAAAGUUCCUAAGAAGGACAUAACCCAAUAGCAUGUAGGAUAUAAGUAAUCAC,apparent Kd,MS2 coat protein [2]; [9],0.0121 µM
same,apparent Kd,MS2 coat protein [2]; [10],0.0108 µM
UUUGAAAAGCAGAAGGUUCAUAACAUGAGGAUCACCCAUGUGACAUUAAUGAUCCGGUUUUUACGAAAGGAUAUGCUUCUCCUA,apparent Kd,MS2 coat protein [2]; [7],0.00833 µM
same,apparent Kd,MS2 coat protein [2]; [8],0.0326 µM
